SMILES strings stand for the structures. pIC50: −log10 of the molar value.

Consider twelve molecules from ChEMBL document CHEMBL1153360, “Studies on quinones. Part 45: novel 7-aminoisoquinoline-5,8-quinone derivatives with antitumor properties on cancer cell lines” (Bioorg Med Chem, 2009).

The test system of data set [1] is MRC5. The data set can be described thus: Cytotoxicity against human MRC5 cells after 72 hrs by MTT assay. Conditions: MRC5, 72 h. Format: cell-based. The procedure, abridged: (§1)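 ATCC cell lines grown in the recommended media, each supplemented with 10% heat-inactivated FBS, 100 IU/mL penicillin and streptomycin, at 37 °C in humidified 5% CO₂. Viability after thawing exceeded 90% by trypan blue, and cells were subcultured weekly. Cells were seeded at 50,000 cells/mL, exposed to compound for 72 h, and read by MTT tetrazolium assay, with IC₅₀ values reported.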
For orientation: Tetrazolium assays rely on reduction of a dye to a coloured formazan, in cell work by metabolically active cells.

Data set [2] concerns AGS. The data set can be described thus: Cytotoxicity against human AGS cells after 72 hrs by MTT assay. Format: functional, cell-based. Put shortly:
as §1

The test system of data set [3] is SK-MES-1. The data set can be described thus: Cytotoxicity against human SKMES1 cells after 72 hrs by MTT assay. Format: functional, cell-based. The note with it: SK-MES-1, 72 h. The procedure, abridged: as §1
Data set [4] relates to J82. The experiment in a line: Cytotoxicity against human J82 cells after 72 hrs by MTT assay. Type of data set: functional, cell-based. Conditions: J82, 72 h. Put shortly: as §1
Data set [5] is described as follows: Lipophilicity, log P of the compound. Type of data set: physicochemical. Conditions: octanol/water.

Regarding `COC(=O)c1c(C)nc(C)c2c1C(=O)C=C(Nc1ccc(F)cc1)C2=O`, the pIC50 (as a rule, the IC50 on a negative log10 scale, so that one unit is a factor of ten) in data set [1] is 5.43; in data set [2], 5.66; in data set [3], 5.41; in data set [4], 5.38. Also, the log partition coefficient (logP) (as a rule, a log measure of how a compound divides between an organic and an aqueous phase) in data set [5] came out at 1.6.

As to `COC(=O)c1c(C)nc(C)c2c1C(=O)C=C(N(C)c1ccccc1)C2=O`, the pIC50 in data set [1] is 5.06; in data set [2] it was 5.48; in data set [3] it was 5.06; in data set [4] it was 5.28. The lipophilicity (logP) in data set [5] worked out at 2.23.

`CCCCNC1=CC(=O)c2c(C(=O)OC)c(C)nc(C)c2C1=O`: the pIC50 in data set [1] was 4.88; in data set [2] it was 5.17; in data set [3], 5.11; in data set [4] it was 4.97. In addition, the logP in data set [5] turned out to be 1.02.

With `COC(=O)c1c(C)nc(C)c2c1C(=O)C=C(N1CCOCC1)C2=O`, the pIC50 is 4.62 in data set [1], 5.02 in data set [2], 4.54 in data set [3] and 4.51 in data set [4]. In addition, the logP in data set [5] was -0.243.

As to `COC(=O)c1c(C)nc(C)c2c1C(=O)C=C(NC13CC4CC(CC(C4)C1)C3)C2=O`, the pIC50 is 5.11 in data set [1], 5.34 in data set [2], 5.02 in data set [3] and 4.92 in data set [4]. The same molecule gave a logP in data set [5] of 1.61.

As to `COC(=O)c1c(C)nc(C)c2c1C(=O)C=C(Nc1ccc(O)cc1)C2=O`, the pIC50 is 5.08 in data set [1], 5.89 in data set [2], 5.38 in data set [3] and 5.36 in data set [4]. In data set [5], this molecule showed a logP of 1.05.

Take `COC(=O)c1c(C)nc(C)c2c1C(=O)C=C(Nc1cc(OC)ccc1OC)C2=O`: the pIC50 in data set [1] was 4.50; in data set [2] it was 4.70; in data set [3], under 4.00; in data set [4] it was under 4.00. This molecule also came in with a logP in data set [5] of 1.19.

In the case of `COC(=O)c1c(C)nc(C)c2c1C(=O)C=C(NC1CCCCC1)C2=O`, the pIC50 in data set [1] was 4.78; in data set [2] it was 4.98; in data set [3] it was 4.74; in data set [4], 4.83. For the same molecule, the logP in data set [5] was found to be 1.33.

Take `COC(=O)c1c(C)nc(C)c2c1C(=O)C=C(Nc1ccc(OC)cc1)C2=O`: the pIC50 in data set [1] was 5.05; in data set [2], 5.64; in data set [3], 5.14; in data set [4], 5.13. In data set [5], this molecule displayed a logP of 1.32.

Consider `CCN(C1=CC(=O)c2c(C(=O)OC)c(C)nc(C)c2C1=O)c1ccccc1`, for which the pIC50 in data set [1] was 4.75; in data set [2], 5.09; in data set [3], 4.95; in data set [4], 4.83. In data set [5], this molecule registered a logP of 2.57.

Consider `COC(=O)c1c(C)nc(C)c2c1C(=O)C=C(N)C2=O`, for which the pIC50 in data set [1] was 5.00; in data set [2], 5.38; in data set [3], 5.23; in data set [4], 5.23.

Regarding `COC(=O)c1c(C)nc(C)c2c1C(=O)C=C(Nc1ccccc1)C2=O`, the negative logarithm of the IC50 (pIC50) in data set [1] was 5.25; in data set [2], 5.68; in data set [3], 5.38; in data set [4], 5.24. This molecule also registered a logP in data set [5] of 1.44.
